MC4R barr agon: human MC4R agonism via beta-arrestin | activation, % at 8.9 µM | U2OS MC4R beta-arrestin complementation, luminescence; percent of melanotan II response, DMSO zero | P32245 | AID 540308 | hit rate 0.98% among 360,000;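 active means activation above a per-plate cutoff, the mean activation of sample wells on that plate plus 3 SD, cut at about 8% in these data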
MC4R antagonist: blocks human MC4R cAMP signaling; MC4R-expressing cells, MTII-stimulated cAMP, LANCE TR-FRET; hit rate 0.48% among 360,000; P32245; inhibition, % at 6.5 µM;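 active means inhibition above its plate's cutoff, the mean of tested wells on that plate plus 3 SD, cut at about 29% in these data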
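Test system: U2OS cells stably expressing human melanocortin 4 receptor (MC4R); also added: Melanotan II challenge; compound: 6.5 µM single dose; timing: 30-min compound preincubation, 1-h Melanotan II challenge, 1-h detection, room temperature; signal: Eu-cAMP/anti-cAMP TR-FRET, emission 671 nm; repeats: one well per compound, no replicates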
AI-2 QS mod: Vibrio harveyi AI-2 quorum sensing modulation. Vibrio harveyi JMH597 AI-2 luminescence/OD600 ratio, 9 h; stronger effect = lower value; strain lacks LuxN and CqsS sensors; 0 = neutral-control median. hit rate 0.4% among 300,000. activity change, % at 7.5 µM; in the data active means activity change below about -75%, passing the limit was not always enough;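 further: luminescence divided by OD600 gain over 9 h not by final OD600 alone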
NTR1 ag: agonists of human neurotensin receptor NTR1; activation, % at 20 µM; P30989; hit rate 0.17% among 330,000; NTR1-U2OS beta-arrestin-GFP spot imaging, agonist mode;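 active means activation at or above 40% of the spot to cytoplasm intensity ratio, with at least 20 cells analyzed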
U2OS cAMP counter: counter-screen for MC4R antagonists: nonselective cAMP signaling inhibitors. shares compounds with MC4R antagonist. hit rate 26% among 1,600. inhibition, % at 6.5 µM. parental U2OS, forskolin cAMP, LANCE TR-FRET;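 active means mean inhibition over triplicates above the low-control well mean plus 3 SD, set per campaign, cut at about 13% in these data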;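 further: signal is single emission at 671 nm which falls as cellular cAMP rises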
MC4R antag conf: human MC4R cAMP antagonism confirmation; AID 602195; shares compounds with MC4R antagonist; inhibition, % at 6.5 µM; MC4R-expressing cells, MTII-stimulated cAMP, TR-FRET; hit rate 27% among 1,600; in the data active means inhibition above about 29%
MC4R barr ag: human MC4R beta-arrestin agonism confirmation; shares compounds with MC4R barr agon; U2OS MC4R beta-arrestin recruitment, luminescence; scaled DMSO 0%, Melanotan II 100%; activation, % at 8.9 µM; hit rate 31% among 2,400; AID 602192;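 active means mean activation across replicates above the hit cutoff set in the earlier primary screen, cut at about 8% in these data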
MOR DOR agonist: OPRM1-OPRD1 heterodimer agonism counter-screen | U2OS PathHunter beta-arrestin, beta-gal luminescence; percent of deltorphin B response, DMSO zero | AID 602194 | activation, % at 9.2 µM | shares compounds with MC4R barr agon | hit rate 5.8% among 2,400;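 active means mean activation across replicates exceeds the hit threshold derived in the earlier primary screen, cut at about 18% in these data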
Target sequence (P35372 whole entry, looked up): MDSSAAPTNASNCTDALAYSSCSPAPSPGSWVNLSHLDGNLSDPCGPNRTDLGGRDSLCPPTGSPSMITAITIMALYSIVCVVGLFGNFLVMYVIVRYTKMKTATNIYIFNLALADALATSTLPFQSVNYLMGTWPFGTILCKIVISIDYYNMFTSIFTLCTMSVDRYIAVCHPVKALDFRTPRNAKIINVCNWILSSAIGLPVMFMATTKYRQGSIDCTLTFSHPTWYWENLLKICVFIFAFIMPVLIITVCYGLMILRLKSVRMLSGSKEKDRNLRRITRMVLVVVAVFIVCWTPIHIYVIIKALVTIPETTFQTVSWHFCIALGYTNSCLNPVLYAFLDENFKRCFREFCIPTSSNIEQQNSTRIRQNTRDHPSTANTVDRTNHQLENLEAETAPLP
Target sequence (P41143 whole entry, looked up): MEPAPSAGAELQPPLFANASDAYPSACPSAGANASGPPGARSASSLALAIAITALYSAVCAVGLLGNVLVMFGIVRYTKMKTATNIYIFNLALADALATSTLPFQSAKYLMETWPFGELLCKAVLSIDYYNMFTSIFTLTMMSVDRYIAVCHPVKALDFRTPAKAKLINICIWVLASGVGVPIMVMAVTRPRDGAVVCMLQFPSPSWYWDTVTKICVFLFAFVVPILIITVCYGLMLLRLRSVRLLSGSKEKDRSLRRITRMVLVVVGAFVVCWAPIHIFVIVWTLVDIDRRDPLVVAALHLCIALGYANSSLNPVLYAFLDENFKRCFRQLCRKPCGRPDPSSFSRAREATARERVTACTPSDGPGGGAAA
Large screens that a line does not name were inactive (follow-up assays come after a bar, where shown); ! = not confirmed by another sample. Hits are enriched below; roughly 1.8% of the tested compounds scored in any of these assays.

COc1cccc(-c2cc(NC=O)c3ncc(-c4cc(OC)c(OC)c(OC)c4)n3c2)c1	MC4R barr agon 28 (no result: AI-2 QS mod, NTR1 ag) | MC4R barr ag inactive | MOR DOR agonist inactive
O=C(Nc1cccc(NC(=S)NC(=O)c2cccs2)c1)c1ccccc1	MC4R barr agon 12 | MC4R barr ag 19 | MOR DOR agonist inactive
COc1ccc2[nH]c(C(=O)Nc3ccc(F)cc3Br)cc2c1	MC4R barr agon 26, MC4R antagonist 29 | U2OS cAMP counter 21 | MC4R antag conf inactive | MC4R barr ag inactive | MOR DOR agonist inactive
O=C(Nc1ccc(O)c(-c2nc3ccccc3s2)c1)c1cccs1	MC4R barr agon 24 | MC4R barr ag inactive | MOR DOR agonist inactive
Nc1ccn([C@@H]2O[C@H](CO)[C@@H](O)[C@@H]2O)c(=O)n1	none (no result: NTR1 ag)
CCOC(=O)c1cc(-c2csc(N/N=C/c3ccccc3Cl)n2)on1	MC4R barr agon 22, MC4R antagonist 40 | U2OS cAMP counter 14 | MC4R antag conf 71 | MC4R barr ag 13 | MOR DOR agonist inactive
OC(COc1ccc(F)cc1Cl)CN1CCC(Cc2ccccc2)CC1 (stereo not given)	MC4R barr agon 11 | MC4R barr ag 9.3 | MOR DOR agonist inactive
C=CCn1c(=NC(=O)c2sc3ccccc3c2Cl)sc2cc(S(N)(=O)=O)ccc21	MC4R barr agon 16, MC4R antagonist 33 | U2OS cAMP counter inactive | MC4R antag conf inactive | MC4R barr ag inactive | MOR DOR agonist inactive
CC(O)CC(=O)OC[C@]12CC[C@H]3[C@@](C)(CC[C@H]4C(C)(C)CCC[C@]34C)[C@@H]1CC(C1=CC(=O)OC1O)O2 (stereo not given in full)	MC4R barr agon 16, MC4R antagonist 33 (no result: AI-2 QS mod, NTR1 ag) | U2OS cAMP counter inactive | MC4R antag conf inactive | MC4R barr ag 24 | MOR DOR agonist inactive
Cc1ccc(O)c(-c2[nH]ncc2C(=O)c2ccc(Br)cc2)c1	none
O=C(CSc1nnnn1-c1cccc(O)c1)NC1CC1	none
Cc1ccc2oc(-c3ccc(C)c(NC(=O)Cc4cccs4)c3)nc2c1	none
Nc1c(S(=O)(=O)c2ccccc2)c2nc3ccccc3nc2n1/N=C/c1cccc(O)c1	MC4R barr agon 17, MC4R antagonist 35 | U2OS cAMP counter inactive | MC4R antag conf inactive | MC4R barr ag 10 | MOR DOR agonist inactive
COC(=O)c1sc2nc(C)nc(SCC(=O)Nc3sccc3C(N)=O)c2c1C	MC4R barr agon 19 (no result: AI-2 QS mod) | MC4R barr ag inactive | MOR DOR agonist inactive
Cc1cc(C)c(C#N)c(SCC(=O)Nc2cccc(S(=O)(=O)N3CCCC3)c2)n1	MC4R barr agon 10.0, MC4R antagonist 32 (no result: AI-2 QS mod) | U2OS cAMP counter 45 | MC4R antag conf 82 | MC4R barr ag inactive | MOR DOR agonist inactive
COc1cccc(-c2cnc3c(NC=O)cc(-c4ccc(O)c(OC)c4)cn23)c1	MC4R barr agon 30 (no result: AI-2 QS mod, NTR1 ag) | MC4R barr ag 30 | MOR DOR agonist inactive
O=C(NC(=S)Nc1ccc(S(=O)(=O)N2CCCCCC2)cc1)c1cccs1	MC4R barr agon 13 | MC4R barr ag 9.4 | MOR DOR agonist inactive
O=C(COc1ccc(Br)cc1)Nc1ccc(NC(=O)c2ccccc2)cc1	none
COc1ccc(-c2oc3ccc(N4CCOCC4)cc3c2C#CC2(O)CCCCC2)cc1	MC4R barr agon 19, MC4R antagonist 33 | U2OS cAMP counter inactive | MC4R antag conf inactive | MC4R barr ag 15 | MOR DOR agonist inactive
CCOC(=O)c1ccc(NC(=O)c2cccc(S(=O)(=O)N3CCN(C(C)=O)CC3)c2)cc1	none
Cn1c2ccccc2c2cnn(CC(=O)Nc3cccc(F)c3)c(=O)c21	MC4R barr agon 9.7 | MC4R barr ag inactive | MOR DOR agonist inactive
Nc1nc(SCC(=O)Nc2cccc(Oc3ccccc3)c2)n[nH]1	none
C/C(=N\NC(=O)C1(C)CC1(Br)Br)c1cccc(NC(=O)c2ccc(C)o2)c1 (stereo not given)	none
O=C(CCCCCn1c(=S)[nH]c2ccc(N3CCOCC3)cc2c1=O)NCc1ccc(Cl)cc1	MC4R barr agon 10 | MC4R barr ag inactive | MOR DOR agonist inactive
CC(=O)n1cc(N(C(=O)CCl)c2ccc(Cl)cc2)c2ccccc21	MC4R barr agon 13, MC4R antagonist 42 (no result: AI-2 QS mod) | U2OS cAMP counter inactive | MC4R antag conf 52 | MC4R barr ag inactive | MOR DOR agonist 51
OC(CNCCc1ccccc1)COc1ccc(OCC(O)CNCCc2ccccc2)cc1 (stereo not given)	none
O=C(CCCCCn1c(=S)[nH]c2ccc(N3CCOCC3)cc2c1=O)NCCc1ccccc1	MC4R barr agon 18 | MC4R barr ag inactive | MOR DOR agonist 18
O=C(COC(=O)c1c[nH]c2ccccc12)Nc1cccc(F)c1	none (no result: AI-2 QS mod)
Clc1ccc(CSc2nc3ccncc3[nH]2)cc1	AI-2 QS mod inconclusive
COc1ccccc1C(=O)NC(CCSC)C(=O)NCCCSc1ccccc1 (stereo not given)	none
CN(C)CCN(C(=O)/C=C/c1cccs1)c1nc2ccc(Br)cc2s1	MC4R barr agon 31 | MC4R barr ag 12 | MOR DOR agonist inactive
Cc1cc(Cl)ccc1NC(=O)CCN1C(=O)NC(C)(C)C1=O	none (no result: AI-2 QS mod)
Cc1c(C)c2ccc(OCC(=O)N3CC[C@@]4(O)CCCC[C@H]4C3)c(C)c2oc1=O	none
CCCCN1C[C@H](Cc2ccccc2)[C@@H](CC(=O)Nc2ccccc2)C1=O	none
OC(CNCCc1ccc(Cl)cc1)COc1ccc2ccccc2c1 (stereo not given)	MC4R barr agon 20 (no result: AI-2 QS mod, NTR1 ag) | MC4R barr ag 15 | MOR DOR agonist inactive
Cc1cccc(C)c1-n1cccc1/C=C1\SC(=S)N(c2cccc(C(=O)O)c2)C1=O	MC4R barr agon 20, MC4R antagonist 37 | U2OS cAMP counter inactive | MC4R antag conf inactive | MC4R barr ag 20 | MOR DOR agonist inactive
CCCCNc1c(-c2cccc(-c3cc(C(C)=O)cs3)c2)nc2cc(C)ccn12	MC4R barr agon 11, MC4R antagonist 36 | U2OS cAMP counter inactive | MC4R antag conf inactive | MC4R barr ag 9.5 | MOR DOR agonist inactive
O=C(N/N=C/c1ccc(OCc2ccccc2)cc1)c1ccco1	none
Cn1[nH]cc(C=NC(N)=O)c1=O	none (no result: AI-2 QS mod, NTR1 ag)
CCCCCCCCCCCCCCCC[n+]1cccc(C(=O)N(CC)CC)c1	MC4R barr agon 13, MC4R antagonist 29! | U2OS cAMP counter inactive | MC4R antag conf 50 | MC4R barr ag 23 | MOR DOR agonist inactive
Oc1c(Cl)cc(CN2CCOCC2)c2cccnc12	none (no result: AI-2 QS mod)
